Drawing on the RNAGym collection of RNA variant scans (doi:10.1126/science.aae0568), this text covers yeast fitness for 167 variants.

Variants at the floor of the assay were thinned out.

To fix the notation:
B1: tRNA (parent)
chain: GUUCCGUUGGCGUAAUGGUAACGCGUCUCCCUCCUAAGGAGAAGACUGCGGGUUCGAGUCCCGUACGGAACG

The variants in the data set derive from B1. As to the kind of experiment: yeast fitness relative to wild type (ratio to wild type); higher = fitter; tRNA-Arg(CCU), competitive growth, 37 C, YPD. A digest of the protocol:
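The tRNA-Arg(CCU) gene variants were made by chemical synthesis with a 3% per-site mutation rate at 69 sites and inserted at the native genomic locus of Saccharomyces cerevisiae. After pooling, the strains were competed in YPD at 37°C for 24 hours in six parallel replicates. Gene amplicons from the start population and each end population were read by 100-nucleotide paired-end sequencing, and Darwinian fitness relative to wild type was taken from genotype frequency changes. Genotypes needed ≥ 100 starting reads, and estimates < 0.5 were set to 0.5.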
G10A A21G U28C: the yeast fitness is ≤ 0.5.
On to G9C U32C A36G G52A, for which the yeast fitness was ≤ 0.5.
As for G10A A42G A70C, the yeast fitness is ≤ 0.5.
Under G10A C22G A37G G38A stands ≤ 0.5.
Take G10A C24A G44A: the yeast fitness was determined as 0.553.
For G10A C11A A14G A15G, the yeast fitness was ≤ 0.5.
Take G10A C30A A70G: the yeast fitness was ≤ 0.5.
For G10A A57G C62G C66U, the yeast fitness is ≤ 0.5.
Consider G9C U28C A42U U59G, for which the yeast fitness was ≤ 0.5.
In the case of G9C C34A C46A G56A, the yeast fitness was ≤ 0.5.
Next, G10A C29U C49U G56A: 0.633.
Next, G9C G17A C27U: ≤ 0.5; G9C C61U C66G: ≤ 0.5; G10A A37G C49G: ≤ 0.5.
For G9C U26G C55A, the yeast fitness is ≤ 0.5.
On to G9C C62U, for which the yeast fitness was 0.814.
Turning to G10A C30U G50A, the yeast fitness came to 0.529.
Under G10A C30U G63A stands 0.538; under G9C U16A C24U C30U, 0.533; under G9C G17C G39C A70U, ≤ 0.5.
Under G9C U19C A40U A57U stands ≤ 0.5; under G9C G25A, 0.721.
For the variant G10A C24G C62U, the yeast fitness amounted to 0.54.
Turning to G9U A37U G50C C66U, the yeast fitness is ≤ 0.5.
Under G10A C24U C27G stands ≤ 0.5.
In the case of G9C C29A U32G C66U, the yeast fitness was ≤ 0.5.
With G9C U16G U32C A37C, the yeast fitness is ≤ 0.5.
Regarding G10A C24A C27A A45G, the yeast fitness is ≤ 0.5.
In the case of G9C C24U U26G, the yeast fitness came to 0.51.
With G9C U16G C29A, the yeast fitness was ≤ 0.5.
Take G10A A45G U59C: the yeast fitness came to 0.616.
On to G9C C49U A57G, for which the yeast fitness is 0.615.
Consider G9C C30U A69U, for which the yeast fitness was ≤ 0.5.
As to G9C U28A, the yeast fitness stood at 0.708.
As to G10A C30G C60G G63A A65U C66U, the yeast fitness was ≤ 0.5.
With G9C C31A C49G C55G A70C, the yeast fitness is ≤ 0.5.
For G10A C31U A42G, the yeast fitness is ≤ 0.5.
Next, G10A C11A A15C C24A C34A C46G: 0.559; G9C C27U A42U C55G: ≤ 0.5.
For G10A C11A C22U C34G A43C G48C, the yeast fitness was 0.585.
As for G9C C11U A36C, the yeast fitness was ≤ 0.5.
Turning to G9C C30U C31G, the yeast fitness was determined as 0.632.
Next, G10A C33U C49U: 0.663; G9C C31A: 0.685; G9C C24U U26G G68U: ≤ 0.5.
Take G9C U16C C30U: the yeast fitness came to 0.506.
Regarding G9C G12A C29A G38A, the yeast fitness was ≤ 0.5.
On to G10A C60G A69G, for which the yeast fitness worked out at 0.616.
G10A A36C A70U: the yeast fitness was ≤ 0.5.
In the case of G9C U28C C30G C49G, the yeast fitness was ≤ 0.5.
G9C G38C: the yeast fitness turned out to be 0.546.
As to G9C C24U U26G C61G, the yeast fitness is 0.504.
Turning to G9C U19G, the yeast fitness came out at 0.502.
G10A A14U A20G U26G C31G C34G A42U A43C G50C A70C: the yeast fitness was ≤ 0.5.
Turning to G9C C34U A43U C55A A57C, the yeast fitness was ≤ 0.5.
As to G9C G23A A43U A57U, the yeast fitness worked out at 0.561.
Consider G10A C34G, for which the yeast fitness was ≤ 0.5.
With G10A A21G C22U, the yeast fitness was found to be 0.606.
Regarding G10A C29U G44C C60U, the yeast fitness was ≤ 0.5.
Turning to G10A C22G C27U G56A, the yeast fitness is ≤ 0.5.
Turning to G9C U32A C55U A57U, the yeast fitness was ≤ 0.5.
Take G10A C22G A37G G38A G51C U53G: the yeast fitness is ≤ 0.5.
Take G10A C24U A36C A69C: the yeast fitness turned out to be 0.534.
For G9C C27U C33G, the yeast fitness was ≤ 0.5.
Consider G9C U19C A69U, for which the yeast fitness amounted to 0.656.
With G10A C24G A43G, the yeast fitness was ≤ 0.5.
In the case of G10A C31U A40C G48A, the yeast fitness is ≤ 0.5.
On to G10A C24G U47C C62U, for which the yeast fitness is ≤ 0.5.
Turning to G9C C31G A69G, the yeast fitness is ≤ 0.5.
With G9C C29A C34U, the yeast fitness is ≤ 0.5.
As for G9C U35C C46U, the yeast fitness stood at 0.601.
Next, G9C C55A A69C: ≤ 0.5; G9C U13A G25A A40C G67C: ≤ 0.5; G10A C60G G67A: ≤ 0.5.
Turning to G9C G10C C29G, the yeast fitness was ≤ 0.5.
On to G9C C11G C24U C31U U59A A70C, for which the yeast fitness was determined as 0.563.
Turning to G9C C49G G50A C60G A65G A70G, the yeast fitness was ≤ 0.5.
Turning to G10A C30G A36C G58A, the yeast fitness is ≤ 0.5.
In the case of G10A A37U G67C, the yeast fitness was determined as 0.587.
Under G10A A14U A21C C29U C60A stands 0.647; under G9C U28C G44C U54C, ≤ 0.5.
As for G9C G17C C27G U35A C49A, the yeast fitness is ≤ 0.5.
For G10A C11A A15C C24A C34A C46G G67C, the yeast fitness was ≤ 0.5.
Next, G9U C27U C29A A69U: ≤ 0.5.
Take G10A C11G C30G A57G G58A U59A: the yeast fitness is ≤ 0.5.
Consider G10A A57C U59C, for which the yeast fitness was ≤ 0.5.
With G9C C30G G38C G58C C66A, the yeast fitness is 0.535.
G9C G18C G44A: the yeast fitness is 0.526.
As to G9C C29U A36U A65G G67A, the yeast fitness is ≤ 0.5.
Under G10A A14U A20G U26G C31G C34G A42U A43C G50C stands ≤ 0.5; under G9C G17A C66U, ≤ 0.5.
As to G9C G17A C27U U54A, the yeast fitness is ≤ 0.5.
Under G9C U13C A20G C31G A57G stands ≤ 0.5.
Consider G9C U13G U28C G41C A43C A45U C49G U53G A69C, for which the yeast fitness came to 0.611.
Turning to G9U U16G C66A, the yeast fitness was ≤ 0.5.
For G10A C11G G41C A45U, the yeast fitness is ≤ 0.5.
With G9C C24U U26G C62U, the yeast fitness is ≤ 0.5.
As for G9C G51C G52A, the yeast fitness was ≤ 0.5.
For G9C G67C, the yeast fitness turned out to be 0.746.
G10A A65G: the yeast fitness came to 0.627.
Under G10A A43C A65G stands 0.589.
G10A C22A: the yeast fitness stood at 0.717.
Next, G10A C22G: 0.637; G10A A40U: 0.683; G10A A40G: 0.79.
Next, G10A C24U G41A C49U U53A C66G: ≤ 0.5.
Consider G10A C30U G50A A70U, for which the yeast fitness is ≤ 0.5.
Next, G10A A21C C24A A65C A69C: ≤ 0.5; G10A C34G G44C U47C G52A U53C C61U: ≤ 0.5.
Take G10A C31A C55U G63A: the yeast fitness was ≤ 0.5.
Turning to G9C G48A, the yeast fitness is 0.705.
Next, G10A C27A U35C: ≤ 0.5.
In the case of G9C G63A C66U, the yeast fitness was ≤ 0.5.
For G10A C31U G38C, the yeast fitness was 0.512.
Next, G10A A20C G38A G41A: ≤ 0.5; G10A C30U C60G: ≤ 0.5; G9C U19C C31A C55U: 0.641.
On to G10A C27G U35A A45U G67A, for which the yeast fitness was ≤ 0.5.
Take G9C C24U C30G G51A C60U G67A: the yeast fitness turned out to be 0.543.
Under G9C C11A U47G U59A stands ≤ 0.5; under G10A A15U A36U A70C, ≤ 0.5.
On to G9C C31G A40C, for which the yeast fitness was determined as 0.597.
Take G9C G23C: the yeast fitness came to 0.573.
G9U G23C A45U G51C: the yeast fitness is ≤ 0.5.
With G9C G38A A65G, the yeast fitness stood at 0.519.
For G9C C29G C34G, the yeast fitness was ≤ 0.5.
Under G10A A15C C49A C61U C62G stands ≤ 0.5.
Next, G10A C31A G41A A45U G58C: ≤ 0.5; G9C C55A C61U: ≤ 0.5; G9C C27U G52C: ≤ 0.5.
G9C C30G A36U C46A: the yeast fitness came out at 0.532.
With G10A A15G C55U, the yeast fitness came to 0.591.
With G9C G23C C29U A36C C49G, the yeast fitness was ≤ 0.5.
Under G9C U26A A40C C55U C66A A69U stands ≤ 0.5; under G9C U32C A43C, ≤ 0.5; under G9C G10C A36C G39C G48A, 0.512.
As to G10A C33U G50A, the yeast fitness was ≤ 0.5.
Take G10A A20U A42G C60U U64A C66A G68A A69G: the yeast fitness is ≤ 0.5.
As to G9C G10C C29G C46A, the yeast fitness was 0.59.
For the variant G10A C22U G56C, the yeast fitness was determined as 0.566.
Next, G9C C30U G48C: ≤ 0.5; G10A A14C C29A: ≤ 0.5; G9U U16A A36C A37G G56C: ≤ 0.5.
As to G10A C31A A37C, the yeast fitness was ≤ 0.5.
For G9C G48C G58A A70U, the yeast fitness came to 0.552.
For G10A C46A, the yeast fitness was found to be 0.677.
Under G10A C29G G56C U59A stands ≤ 0.5; under G9C C24G C29G C55U A70G, ≤ 0.5.
G10A C11A: the yeast fitness turned out to be 0.636.
Consider G10A A70G, for which the yeast fitness is 0.743.
G9C C30A C46A G48C A70C: the yeast fitness is ≤ 0.5.
Next, G9C C27G C46U: 0.582; G9C C24A C62G: ≤ 0.5; G10A C11U C29A C34A G44A C66G: 0.545.
For the variant G9C U13C C31G A65U, the yeast fitness was ≤ 0.5.
Under G10A A21U U53A C66U stands ≤ 0.5; under G9C C46A, 0.893.
On to G10A C31U G38C G63A G68C A69G, for which the yeast fitness was found to be 0.578.
Regarding G9C U28A G50C U59A, the yeast fitness turned out to be 0.685.
Take G9C C46G C61G A65C: the yeast fitness is ≤ 0.5.
G9C C30U U53C: the yeast fitness was ≤ 0.5.
As to G10A A36U G38A A65C, the yeast fitness was ≤ 0.5.
Regarding G10A A45G C46G U54G A70C, the yeast fitness is 0.532.
Under G9C G50C stands 0.514; under G10A C29G C33U, ≤ 0.5; under G10A C24G C34U, ≤ 0.5.
Take G9C U13A G41A C62U: the yeast fitness was ≤ 0.5.
